According to ChEMBL document CHEMBL3120115, “Synthesis and biological evaluation of 2-oxonicotinonitriles and 2-oxonicotinonitrile based nucleoside analogues” (Eur J Med Chem, 2014):

Tests used:
[1] = Selectivity index, ratio of CC50 for cytotoxicity to EC50 for Influenza A virus H1N1; format: toxicity; details: read-out: Ratio CC50/EC50
Procedure, shortened: (§1)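 CC50 is the concentration at which 50% of cells die, and EC50 is the concentration inhibiting 50% of viral infection. SI is calculated as the CC50/EC50 ratio.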

Human alphaherpesvirus 2 = assay: Antiviral activity against HSV2 assessed as inhibition of viral infection; format: functional, organism-based
Hepatitis C virus = assay: Antiviral activity against Hepatitis C virus assessed as inhibition of viral infection by RNA replicon assay; format: functional, organism-based, Hepacivirus hominis
[2] = Selectivity index, ratio of CC50 for cytotoxicity to EC50 for HSV1; format: toxicity; details: read-out: Ratio CC50/EC50; procedure, shortened: as §1
[3] = Selectivity index, ratio of CC50 for cytotoxicity to EC50 for Influenza A virus H3N2; format: toxicity; details: read-out: Ratio CC50/EC50; procedure, shortened: as §1
Human alphaherpesvirus 1 = assay: Antiviral activity against HSV1 assessed as inhibition of viral infection; format: functional, organism-based
Influenza B virus = assay: Antiviral activity against Influenza B virus by cytopathy assay; format: functional, organism-based
West Nile virus = assay: Antiviral activity against West Nile virus by visual/neutral red test; format: functional, organism-based
Influenza A virus [4] = assay: Antiviral activity against Influenza A virus H3N2 by cytopathy assay; format: functional, organism-based
Influenza A virus [5] = assay: Antiviral activity against Influenza A virus H5N1 by cytopathy assay; format: functional, organism-based
Hepatitis B virus = assay: Antiviral activity against Hepatitis B virus assessed as inhibition of viral infection by DNA virion assay; format: functional, organism-based
Influenza A virus [6] = assay: Antiviral activity against Influenza A virus H1N1 by cytopathy assay; format: functional, organism-based
SARS-CoV = assay: Antiviral activity against SARS coronavirus by visual/neutral red test; format: functional, organism-based; details: Severe acute respiratory syndrome-related coronavirus
[7] = Selectivity index, ratio of CC50 for cytotoxicity to EC50 for HSV2; format: toxicity; details: read-out: Ratio CC50/EC50; procedure, shortened: as §1
Escherichia coli = assay: Antimicrobial activity against Escherichia coli at 250 ug/disc after 48 hrs by well diffusion method; format: functional; details: read-out: DIZ
Procedure, shortened: (§2)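 Well diffusion assay. Bacteria were grown on nutrient agar and fungi on Czapek's-Dox agar; spores were inoculated into sterilized medium, dispersed and poured into plates. Compounds were dissolved in DMF at 250 mg/mL and loaded into 1 cm wells. Plates stood 24 h refrigerated for diffusion, then were incubated at 35 °C for 48 h (bacteria) or 28 °C for 5-7 days (fungi). Inhibition zone diameter was read in mm. DMF-only wells served as negative control.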

[8] = Selectivity index, ratio of CC50 for cytotoxicity to EC50 for Influenza A virus H5N1; format: toxicity; details: read-out: Ratio CC50/EC50; procedure, shortened: as §1
[9] = Selectivity index, ratio of CC50 for cytotoxicity to EC50 for Influenza B virus; format: toxicity; details: read-out: Ratio CC50/EC50; procedure, shortened: as §1
Aspergillus viridinutans = assay: Antimicrobial activity against Aspergillus viridinutans at 250 ug/disc after 5 to 7 days by well diffusion method; format: functional; details: read-out: DIZ; procedure, shortened: as §2
Bacillus subtilis = assay: Antimicrobial activity against Bacillus subtilis at 250 ug/disc after 48 hrs by well diffusion method; format: functional; details: read-out: DIZ; procedure, shortened: as §2
Aspergillus niger = assay: Antimicrobial activity against Aspergillus niger at 250 ug/disc after 5 to 7 days by well diffusion method; format: functional; details: read-out: DIZ; procedure, shortened: as §2

N#Cc1c(-c2cccs2)cc(-c2cccs2)nc1O
selectivity ratio [1]: > 3.1
EC50 (Human alphaherpesvirus 2): > 12 µM
EC50 (Hepatitis C virus): > 100 µM
selectivity ratio [2]: < 4.7
selectivity ratio [3]: > 4.2
EC50 (Human alphaherpesvirus 1): > 12 µM
EC50 (Influenza B virus): > 100 µM
EC50 (West Nile virus): > 4.6 µM
EC50 (Influenza A virus [4]): 16 µM
EC50 (Influenza A virus [5]): > 100 µM
EC50 (Hepatitis B virus): > 100 µM
EC50 (Influenza A virus [6]): 32 µM
EC50 (SARS-CoV): > 100 µM
selectivity ratio [7]: < 4.8

CC(=O)OC[C@H]1O[C@@H](n2c(-c3cccs3)cc(-c3ccc(C(C)C)cc3)c(C#N)c2=O)[C@H](OC(C)=O)[C@@H](OC(C)=O)[C@@H]1OC(C)=O
zone of inhibition at 250 µg/disc (Escherichia coli): 0 mm
EC50 (Human alphaherpesvirus 2): 60.3 µM
EC50 (Hepatitis C virus): > 100 µM
selectivity ratio [2]: > 4.4
selectivity ratio [3]: > 3
selectivity ratio [8]: 1
EC50 (Human alphaherpesvirus 1): 67.2 µM
selectivity ratio [9]: > 2.2
EC50 (Influenza B virus): 40 µM
EC50 (West Nile virus): > 4.7 µM
zone of inhibition at 250 µg/disc (Aspergillus viridinutans): 7 mm
EC50 (Influenza A virus [4]): 33 µM
EC50 (Influenza A virus [5]): 32 µM
EC50 (Hepatitis B virus): > 100 µM
zone of inhibition at 250 µg/disc (Bacillus subtilis): 1 mm
EC50 (SARS-CoV): > 100 µM
selectivity ratio [7]: > 4.9

CC(=O)OC[C@H]1O[C@@H](n2c(-c3cccs3)cc(-c3cccs3)c(C#N)c2=O)[C@H](OC(C)=O)[C@@H](OC(C)=O)[C@@H]1OC(C)=O
zone of inhibition at 250 µg/disc (Escherichia coli): 0 mm
EC50 (Human alphaherpesvirus 2): > 60 µM
EC50 (Hepatitis C virus): > 100 µM
selectivity ratio [2]: < 4
zone of inhibition at 250 µg/disc (Aspergillus niger): 8 mm
selectivity ratio [3]: > 2.5
EC50 (Human alphaherpesvirus 1): > 60 µM
selectivity ratio [9]: 1
EC50 (Influenza B virus): 32 µM
EC50 (West Nile virus): > 3 µM
zone of inhibition at 250 µg/disc (Aspergillus viridinutans): 6 mm
EC50 (Influenza A virus [4]): 40 µM
EC50 (Influenza A virus [5]): > 100 µM
EC50 (Hepatitis B virus): > 100 µM
zone of inhibition at 250 µg/disc (Bacillus subtilis): 2 mm
EC50 (SARS-CoV): > 32 µM
selectivity ratio [7]: < 4

CC(C)c1ccc(-c2cc(-c3cccs3)n([C@@H]3O[C@H](CO)[C@@H](O)[C@H](O)[C@H]3O)c(=O)c2C#N)cc1
zone of inhibition at 250 µg/disc (Escherichia coli): 0 mm
zone of inhibition at 250 µg/disc (Aspergillus niger): 7 mm
zone of inhibition at 250 µg/disc (Aspergillus viridinutans): 8 mm
zone of inhibition at 250 µg/disc (Bacillus subtilis): 10 mm

N#Cc1c(-c2cccs2)cc(-c2cccs2)n([C@@H]2O[C@H](CO)[C@@H](O)[C@H](O)[C@H]2O)c1=O
zone of inhibition at 250 µg/disc (Aspergillus viridinutans): 6 mm
zone of inhibition at 250 µg/disc (Bacillus subtilis): 2 mm

CC(=O)OC[C@H]1O[C@@H](n2c(-c3ccccn3)cc(-c3ccc(Cl)cc3)c(C#N)c2=O)[C@H](OC(C)=O)[C@@H](OC(C)=O)[C@H]1OC(C)=O
zone of inhibition at 250 µg/disc (Escherichia coli): 0 mm
zone of inhibition at 250 µg/disc (Aspergillus niger): 7 mm
zone of inhibition at 250 µg/disc (Aspergillus viridinutans): 5 mm

CC(=O)OC[C@H]1O[C@@H](n2c(-c3cccs3)cc(-c3ccc(C(C)C)cc3)c(C#N)c2=O)[C@H](OC(C)=O)[C@@H](OC(C)=O)[C@H]1OC(C)=O
zone of inhibition at 250 µg/disc (Aspergillus niger): 9 mm
zone of inhibition at 250 µg/disc (Aspergillus viridinutans): 6 mm

N#Cc1c(-c2ccc(Cl)cc2)cc(-c2ccccn2)n([C@@H]2O[C@H](CO)[C@H](O)[C@H](O)[C@H]2O)c1=O
zone of inhibition at 250 µg/disc (Escherichia coli): 0 mm
zone of inhibition at 250 µg/disc (Aspergillus viridinutans): 7 mm
zone of inhibition at 250 µg/disc (Bacillus subtilis): 2 mm

CC(C)c1ccc(-c2cc(-c3cccs3)n([C@@H]3O[C@H](CO)[C@H](O)[C@H](O)[C@H]3O)c(=O)c2C#N)cc1
zone of inhibition at 250 µg/disc (Escherichia coli): 5 mm
zone of inhibition at 250 µg/disc (Aspergillus viridinutans): 6 mm
zone of inhibition at 250 µg/disc (Bacillus subtilis): 3 mm

N#Cc1c(-c2cccs2)cc(-c2cccs2)n([C@@H]2O[C@H](CO)[C@H](O)[C@H](O)[C@H]2O)c1=O
zone of inhibition at 250 µg/disc (Escherichia coli): 0 mm
zone of inhibition at 250 µg/disc (Aspergillus viridinutans): 8 mm
zone of inhibition at 250 µg/disc (Bacillus subtilis): 4 mm

CC(=O)OCCCCOc1nc(-c2ccccn2)cc(-c2ccc(Cl)cc2)c1C#N
zone of inhibition at 250 µg/disc (Escherichia coli): 0 mm
zone of inhibition at 250 µg/disc (Aspergillus niger): 9 mm
zone of inhibition at 250 µg/disc (Aspergillus viridinutans): 7 mm
zone of inhibition at 250 µg/disc (Bacillus subtilis): 3 mm

N#Cc1c(-c2ccc(Cl)cc2)cc(-c2ccccn2)nc1OCCCCO
zone of inhibition at 250 µg/disc (Escherichia coli): 0 mm
zone of inhibition at 250 µg/disc (Aspergillus niger): 7 mm
zone of inhibition at 250 µg/disc (Aspergillus viridinutans): 5 mm
zone of inhibition at 250 µg/disc (Bacillus subtilis): 2 mm

CC(=O)OCCOCn1c(-c2cccs2)cc(-c2cccs2)c(C#N)c1=O
zone of inhibition at 250 µg/disc (Escherichia coli): 0 mm
zone of inhibition at 250 µg/disc (Aspergillus niger): 8 mm
zone of inhibition at 250 µg/disc (Aspergillus viridinutans): 7 mm
zone of inhibition at 250 µg/disc (Bacillus subtilis): 10 mm
